Measured values from ChEMBL document CHEMBL1136710, “Phenylbutyrates as potent, orally bioavailable vitronectin receptor (integrin alphavbeta3) antagonists” (Bioorg Med Chem Lett, 2003).

Tests used:
Integrin alpha-V/beta-5 = Integrin alpha-V/beta-5 (Homo sapiens, UniProt P06756+P18084); assay: Binding affinity for alphaV-beta5 vitronectin receptor; assay type: protein-complex assay
Summary of the method: (§1)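 Competitive radioligand binding to isolated human integrin, αvβ3 or αvβ5, with 3H-SK&F-107260 as the displaced ligand; Ki values are means of two to three separate experiments.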

Integrin alpha-V/beta-3 [1] = target: T1, Integrin alpha-V/beta-3 (Homo sapiens, UniProt P05106+P06756); assay: Binding affinity for alphav/beta 3 vitronectin receptor in HEK cells; assay type: cell-based, HEK293
Summary of the method: (§2)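 Cell-based αvβ3 assay: HEK 293 cells transfected with human αvβ3; inhibition of adhesion to purified human vitronectin measured; IC50 values are means of two experiments, each in triplicate, run with an internal standard.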

[2] = Half life period in rat; assay type: ADME, organism-based; conditions: in vivo
Summary of the method: (§3)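 Rats (three per compound) dosed iv and po; plasma concentration–time data analysed non-compartmentally for half-life and clearance; oral bioavailability calculated from dose-normalized iv and po AUC (area under plasma concentration–time curve).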

[3] = Plasma clearance in rat; assay type: ADME, organism-based; conditions: read-out: Clp; summary of the method: as §3
Integrin alpha-V/beta-3 [4] = target: T1, Integrin alpha-V/beta-3; assay: Binding affinity for alphaV-beta3 vitronectin receptor; assay type: protein-complex assay; summary of the method: as §1
[5] = Oral bioavailability in rat; assay type: ADME, organism-based; conditions: in vivo; summary of the method: as §3
[6] = target: Integrin alpha-IIb/beta-3 (Homo sapiens, UniProt P05106+P08514); assay: Binding affinity for alphaIIb-beta3 vitronectin receptor; assay type: protein-complex assay
Integrin alpha-V/beta-3 [7] = target: T1, Integrin alpha-V/beta-3; assay: Inhibition of HEK 293 cell adhesion to vitronectin by human alphaV-beta3 integrin; assay type: cell-based, HEK293; summary of the method: as §2
Homo sapiens = species: Homo sapiens; assay: Compound was tested for the inhibition of human vascular smooth muscle cell migration; assay type: functional

T1 sequence (P05106 27-788 limits assumed): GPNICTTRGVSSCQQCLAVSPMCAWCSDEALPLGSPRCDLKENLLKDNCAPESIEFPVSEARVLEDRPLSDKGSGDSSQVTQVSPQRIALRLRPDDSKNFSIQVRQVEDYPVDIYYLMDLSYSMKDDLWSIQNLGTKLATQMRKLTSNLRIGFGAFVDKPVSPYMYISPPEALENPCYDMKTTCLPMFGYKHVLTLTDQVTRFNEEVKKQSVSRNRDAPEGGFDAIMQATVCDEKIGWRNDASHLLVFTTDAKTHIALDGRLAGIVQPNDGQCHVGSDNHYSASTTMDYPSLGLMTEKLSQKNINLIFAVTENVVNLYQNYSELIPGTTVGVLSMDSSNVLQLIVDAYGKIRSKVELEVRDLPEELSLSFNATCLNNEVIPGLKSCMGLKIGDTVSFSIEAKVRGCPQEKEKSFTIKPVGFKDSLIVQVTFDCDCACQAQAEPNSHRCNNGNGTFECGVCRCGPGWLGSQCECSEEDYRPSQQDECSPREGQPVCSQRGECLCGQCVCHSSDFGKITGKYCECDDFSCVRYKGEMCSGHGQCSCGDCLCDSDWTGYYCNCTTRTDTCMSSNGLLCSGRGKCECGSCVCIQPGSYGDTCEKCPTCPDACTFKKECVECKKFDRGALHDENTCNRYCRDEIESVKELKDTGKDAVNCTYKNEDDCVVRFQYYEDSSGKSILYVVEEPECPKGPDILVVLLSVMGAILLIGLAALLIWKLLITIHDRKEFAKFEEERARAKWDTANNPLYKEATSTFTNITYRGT
T1 sequence (P06756 31-889 limits assumed): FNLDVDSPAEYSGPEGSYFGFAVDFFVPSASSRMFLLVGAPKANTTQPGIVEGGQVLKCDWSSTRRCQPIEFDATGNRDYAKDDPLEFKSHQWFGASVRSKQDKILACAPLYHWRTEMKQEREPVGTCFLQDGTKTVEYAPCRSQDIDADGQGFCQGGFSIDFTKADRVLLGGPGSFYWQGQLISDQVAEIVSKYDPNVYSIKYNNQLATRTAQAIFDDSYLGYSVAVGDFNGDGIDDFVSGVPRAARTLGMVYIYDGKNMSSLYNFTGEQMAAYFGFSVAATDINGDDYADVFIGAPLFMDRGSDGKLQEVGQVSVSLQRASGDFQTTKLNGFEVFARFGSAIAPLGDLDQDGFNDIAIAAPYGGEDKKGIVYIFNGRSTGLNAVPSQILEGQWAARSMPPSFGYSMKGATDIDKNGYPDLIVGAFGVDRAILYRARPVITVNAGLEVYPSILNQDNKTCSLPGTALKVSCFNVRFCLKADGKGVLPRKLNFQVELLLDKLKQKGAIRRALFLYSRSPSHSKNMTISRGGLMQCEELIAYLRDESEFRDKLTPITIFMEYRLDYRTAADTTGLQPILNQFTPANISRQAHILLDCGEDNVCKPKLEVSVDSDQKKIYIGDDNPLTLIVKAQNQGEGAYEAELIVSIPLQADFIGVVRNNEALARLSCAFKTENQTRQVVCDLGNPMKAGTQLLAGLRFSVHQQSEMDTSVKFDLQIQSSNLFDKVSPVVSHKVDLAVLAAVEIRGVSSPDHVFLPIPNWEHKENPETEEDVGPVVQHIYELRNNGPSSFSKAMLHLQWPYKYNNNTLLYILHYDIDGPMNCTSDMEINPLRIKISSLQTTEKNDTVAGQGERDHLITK
T1 sequence (P06756 891-1048 limits assumed): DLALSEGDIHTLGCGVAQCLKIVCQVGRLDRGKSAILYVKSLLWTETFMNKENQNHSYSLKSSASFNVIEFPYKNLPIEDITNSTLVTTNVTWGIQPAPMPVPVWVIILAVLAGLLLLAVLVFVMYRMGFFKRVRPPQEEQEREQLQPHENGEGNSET
Chain of Integrin alpha-V/beta-5 (P06756 31-889 limits assumed): as the sequence (P06756 31-889 limits assumed) above
Chain of Integrin alpha-V/beta-5 (P06756 891-1048 limits assumed): as the sequence (P06756 891-1048 limits assumed) above
Chain of Integrin alpha-V/beta-5 (P18084 24-799 limits assumed): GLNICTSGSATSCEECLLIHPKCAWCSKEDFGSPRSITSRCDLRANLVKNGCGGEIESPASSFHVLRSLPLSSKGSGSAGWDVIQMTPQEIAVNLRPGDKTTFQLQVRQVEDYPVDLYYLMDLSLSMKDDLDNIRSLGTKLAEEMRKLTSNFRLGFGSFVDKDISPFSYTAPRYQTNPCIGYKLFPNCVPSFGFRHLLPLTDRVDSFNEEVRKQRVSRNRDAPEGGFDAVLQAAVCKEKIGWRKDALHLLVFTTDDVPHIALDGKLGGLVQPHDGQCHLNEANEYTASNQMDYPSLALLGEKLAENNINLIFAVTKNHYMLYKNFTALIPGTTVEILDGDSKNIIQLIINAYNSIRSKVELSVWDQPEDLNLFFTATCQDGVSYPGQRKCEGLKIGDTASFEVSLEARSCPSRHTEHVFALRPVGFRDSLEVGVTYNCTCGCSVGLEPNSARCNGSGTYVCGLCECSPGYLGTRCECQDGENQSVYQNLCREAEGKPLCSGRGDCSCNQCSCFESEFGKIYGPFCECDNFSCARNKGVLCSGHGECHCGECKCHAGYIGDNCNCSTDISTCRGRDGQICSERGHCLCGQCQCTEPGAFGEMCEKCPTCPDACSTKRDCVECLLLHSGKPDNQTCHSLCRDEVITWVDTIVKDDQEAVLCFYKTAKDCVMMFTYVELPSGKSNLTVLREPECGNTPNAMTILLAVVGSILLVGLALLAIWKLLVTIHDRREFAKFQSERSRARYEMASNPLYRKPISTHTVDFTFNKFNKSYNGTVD
Chain of Integrin alpha-IIb/beta-3 (P05106 27-788 limits assumed): as the sequence (P05106 27-788 limits assumed) above
Chain of Integrin alpha-IIb/beta-3 (P08514 32-887 limits assumed): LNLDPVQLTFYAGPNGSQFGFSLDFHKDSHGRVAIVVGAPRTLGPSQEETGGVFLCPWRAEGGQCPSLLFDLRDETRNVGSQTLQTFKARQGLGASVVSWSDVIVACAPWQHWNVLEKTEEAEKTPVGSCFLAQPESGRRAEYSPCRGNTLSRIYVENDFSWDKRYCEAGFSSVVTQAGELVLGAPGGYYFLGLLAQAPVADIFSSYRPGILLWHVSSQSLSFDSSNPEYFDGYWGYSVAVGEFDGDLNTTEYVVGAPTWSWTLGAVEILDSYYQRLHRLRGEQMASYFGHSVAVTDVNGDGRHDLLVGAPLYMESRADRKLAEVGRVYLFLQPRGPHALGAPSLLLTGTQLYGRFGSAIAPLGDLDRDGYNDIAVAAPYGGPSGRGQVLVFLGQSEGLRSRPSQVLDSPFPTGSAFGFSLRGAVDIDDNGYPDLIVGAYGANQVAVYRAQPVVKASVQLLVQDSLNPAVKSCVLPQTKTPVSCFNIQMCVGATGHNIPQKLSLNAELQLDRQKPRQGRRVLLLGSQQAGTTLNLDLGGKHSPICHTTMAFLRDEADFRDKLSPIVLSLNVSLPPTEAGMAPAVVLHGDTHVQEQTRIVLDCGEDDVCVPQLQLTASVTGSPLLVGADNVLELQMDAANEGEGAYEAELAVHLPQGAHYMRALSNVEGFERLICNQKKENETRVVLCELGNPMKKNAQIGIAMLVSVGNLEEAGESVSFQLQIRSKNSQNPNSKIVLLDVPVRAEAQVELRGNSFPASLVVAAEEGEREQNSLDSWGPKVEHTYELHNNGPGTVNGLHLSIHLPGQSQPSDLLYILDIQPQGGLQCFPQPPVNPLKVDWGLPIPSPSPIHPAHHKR
Chain of Integrin alpha-IIb/beta-3 (P08514 891-1039 limits assumed): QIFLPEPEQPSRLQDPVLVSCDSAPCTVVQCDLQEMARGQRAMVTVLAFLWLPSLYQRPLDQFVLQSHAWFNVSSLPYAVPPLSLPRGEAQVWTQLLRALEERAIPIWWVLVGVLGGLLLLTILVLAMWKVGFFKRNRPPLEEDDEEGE

Ki (Integrin alpha-V/beta-5)	IC50 (Integrin alpha-V/beta-3 [1])	half-life [2]	clearance [3]	Ki (Integrin alpha-V/beta-3 [4])	bioavailability [5]	Ki [6]	IC50 (Integrin alpha-V/beta-3 [7])	IC50 (Homo sapiens)	SMILES
2.6 nM									O=C(O)C[C@@H]1Cc2ccc(OCCCNc3ccccn3)cc2Cc2ccccc21
	470 nM	2.4 h	7.2 mL/min/kg	12 nM	100%				O=C(O)C[C@H](Cc1ccc(OCCCNc2ccccn2)cc1)c1ccccc1
6 nM				32 nM		> 10000 nM	500 nM		O=C(O)CC(Cc1ccc(OCCCNc2ccccn2)cc1)c1ccccc1 (centres undefined)
2.5 nM	30 nM	1.58 h	6 mL/min/kg	2.5 nM	100%	36000 nM		26 nM	O=C(O)C[C@H](Cc1ccc(OCCc2ccc3c(n2)NCCC3)cc1)c1ccccc1
	330 nM	5.17 h	4.9 mL/min/kg	7 nM	100%				CNc1cccc(CCOc2ccc(C[C@@H](CC(=O)O)c3ccccc3)cc2)n1
				170 nM					O=C(O)C[C@@H](Cc1ccc(OCCCNc2ccccn2)cc1)c1ccccc1
